Laboratory results published in ChEMBL document CHEMBL1143660, “Structure-activity relationship studies of a series of novel delta-lactam-based histone deacetylase inhibitors” (J Med Chem, 2007).
Activity calls are given as the source filed them. The calls are words filed in the database; no cut-off is given here.

How the values were obtained:
RAW264.7 [1] = assay: Inhibition of LPS-stimulated TNFalpha production in RAW264.7 cells after 24 hrs by ELISA; type: functional, cell-based; settings: Mus musculus, RAW264.7, 24 h
RAW264.7 [2] = assay: Inhibition of LPS-stimulated NO production in RAW264.7 cells after 24 hrs […]; type: functional, cell-based; settings: Mus musculus, RAW264.7, 24 h
In short: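 RAW264.7 murine macrophages stimulated with LPS and treated with inhibitor at 0.1 to 10 µM; suppression of NO production measured and IC50 calculated; values are means of at least three experiments.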

Histone deacetylase = assay: Inhibition of HDAC in HeLa cells by fluorescent activity assay; type: cell-based, Homo sapiens
HCT-15 = assay: Growth inhibition of HCT15 cells by SRB assay; type: functional, Homo sapiens
MDA-MB-231 [3] = assay: Growth inhibition of human MDA-MB-231 cells by SRB assay; type: functional
LOX IMVI = assay: Growth inhibition of LOX-IMVI cells by SRB assay; type: functional; settings: Homo sapiens
ACHN = assay: Growth inhibition of ACHN cells by SRB assay; type: functional; settings: Homo sapiens
PC-3 = assay: Growth inhibition of PC3 cells by SRB assay; type: functional; settings: Homo sapiens
MDA-MB-231 [4] = assay: Inhibition of tumor growth in MDA-MB-231 cells xenografted BALA/c nude mouse at 30 mg/kg, ip; type: functional, Homo sapiens; settings: MDA-MB-231, ip, route intraperitoneal
NCI-H23 = assay: Growth inhibition of NCI-H23 cells by SRB assay; type: functional; settings: Homo sapiens

IC50 (RAW264.7 [1]) [µM] | IC50 (RAW264.7 [2]) [µM] | IC50 (Histone deacetylase) [µM] | Structure (SMILES) | GI50 (MDA-MB-231 [3]; Homo sapiens, MDA-MB-231) [µM] | also measured
> 10 | > 10 | > 10 | CN1CCC=C(CCC(=O)NO)C1=O | – | –
> 10 | > 10 | > 10 | O=C(CC1=CCCN(CCCc2ccccc2)C1=O)NO | – | –
11 | > 10 | – | C=CCN1CCC=C(CCC(=O)NO)C1=O | – | IC50 (Histone deacetylase; read-out: IC50): 4.27 µM
> 10 | > 10 | > 10 | O=C(CC1=CCCN(CCc2ccccc2)C1=O)NO | – | –
> 10 | > 10 | > 10 | O=C(CC1=CCCN(CCCCc2ccccc2)C1=O)NO | – | –
> 10 | > 10 | > 10 | O=C(CCCC1=CCCN(CCc2ccccc2)C1=O)NO | – | –

Second part, the compound before the results:

Structure (SMILES) | IC50 (RAW264.7 [1]) [µM] | IC50 (RAW264.7 [2]) [µM] | IC50 (Histone deacetylase) [µM] | GI50 (MDA-MB-231 [3]; Homo sapiens, MDA-MB-231) [µM] | also measured
O=C(CC1=CCCN(Cc2ccccc2)C1=O)NO | > 10 | > 10 | > 10 | – | –
O=C(CCCCCCC(=O)Nc1ccccc1)NO [VORINOSTAT] | – | – | – | – | GI50 (HCT-15): 0.82 µM; GI50 (MDA-MB-231 [3]): 0.66 µM
O=C(CCC1=CCCN(CCc2ccccc2)C1=O)NO | 1.9 | 4.27 | – | 1.62 | GI50 (LOX IMVI): 5.84 µM; GI50 (ACHN): 7.76 µM; GI50 (PC-3): 8.58 µM; GI50 (HCT-15; Homo sapiens, HCT-15): 8.16 µM; IC50 (Histone deacetylase; read-out: IC50): 0.35 µM
O=C(CCCC1=CCCN(CCCc2ccccc2)C1=O)NO | > 10 | 6.57 | 3.21 | – | –
O=C(CCC1=CCCN(Cc2ccccc2)C1=O)NO | 3.31 | 3.09 | – | 4.26 | Activity (HCT-15; Homo sapiens): inactive; IC50 (Histone deacetylase; read-out: IC50): 0.67 µM
O=C(CCC1=CCCN(CCCCc2ccccc2)C1=O)NO | 1.3 | 1.8 | 0.13 | 1.5 | inhibition in vivo at 30 mg/kg (MDA-MB-231 [4]): 51%; GI50 (ACHN): 2.5 µM; GI50 (PC-3): 1.32 µM; GI50 (HCT-15; Homo sapiens, HCT-15): 5.37 µM; GI50 (NCI-H23): 5.14 µM
O=C(CCCC1=CCCN(CCCCc2ccccc2)C1=O)NO | > 10 | 6.74 | > 10 | – | –
COc1ccc(CN2CCC=C(CCC(=O)NO)C2=O)c(OC)c1 | 5.06 | 5.2 | – | 2.67 | GI50 (LOX IMVI): 6.63 µM; GI50 (ACHN): 9.58 µM; GI50 (PC-3): 4.55 µM; GI50 (HCT-15; Homo sapiens, HCT-15): 7.98 µM; IC50 (Histone deacetylase; read-out: IC50): 0.5 µM
O=C(CCC1=CCCN(CCCc2ccccc2)C1=O)NO | 1.1 | 2.71 | 0.27 | 0.5 | GI50 (LOX IMVI): 3.34 µM; GI50 (ACHN): 1.17 µM; GI50 (PC-3): 5.04 µM; GI50 (HCT-15; Homo sapiens, HCT-15): 4.99 µM; GI50 (NCI-H23): 3.79 µM
